Assay outcomes (PubChem BioAssay)
Runt-CBFb FRET: blocks binding of human RUNX1 Runt domain to CBFb; Q01196+Q13951; Cerulean-Runt/Venus-CBFb FRET ratio 530/480, 1 h; inhibition, % at 20 µM; 220,000 tested, 0.46% active; AID 1496;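 active = inhibition over about 50% at 20 µM in the single-dose screen, limit read from the data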;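 note: 0% = DMSO wells and 100% = excess unlabeled CBFb competitor control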
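test system = Cerulean-tagged RUNX1 Runt domain (FRET donor) fusion protein | reagent = Venus-CBFb binding partner, 100 nM | incubation = protein complex preformed 1 h, compound exposure 1 h, room temperature, dark | detection = FRET fluorescence | read-out basis = loss of energy transfer signal | controls = 5 µM unlabeled CBFb as full-inhibition high control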
Runt-SMMHC FRET: Runt domain-CBFb-SMMHC interaction inhibition; Q01196+Q13951; Cerulean-Runt/Venus-CBFb-SMMHC FRET ratio 530/480, 1 h; inhibition, % at 20 µM; 220,000 tested, 0.74% active; AID 1434;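 active = mean inhibition across duplicate retests at 20 µM reaching about 50%, limit read from the data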;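 note: 0% = DMSO wells and 100% = wells with excess untagged CBFb-SMMHC; inhibitors lower the FRET ratio by blocking Runt binding to CBFb-SMMHC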
LANA-H2B inh: blocks KSHV LANA binding to histone H2A/H2B | inhibition, % (concentration not given with the values) | 320,000 tested, 0.6% active | cell-free LANA-H2A/H2B peptide, fluorescence polarization | Q9QR71; in the data active = inhibition mostly above about 10%, no sharp cut-off; inactive = mostly below about 6.7%
HDAC3 inhib: human HDAC3 inhibition | 320,000 tested, 0.15% active | inhibition, % at 8.3 µM | recombinant HDAC3, fluorogenic peptide/trypsin coupled, fluorescence | O15379; in the data active = inhibition above about 26%, passing the limit was not always enough; inconclusive = no clear call, values can overlap the other calls
Target sequence (O15379 whole entry, looked up): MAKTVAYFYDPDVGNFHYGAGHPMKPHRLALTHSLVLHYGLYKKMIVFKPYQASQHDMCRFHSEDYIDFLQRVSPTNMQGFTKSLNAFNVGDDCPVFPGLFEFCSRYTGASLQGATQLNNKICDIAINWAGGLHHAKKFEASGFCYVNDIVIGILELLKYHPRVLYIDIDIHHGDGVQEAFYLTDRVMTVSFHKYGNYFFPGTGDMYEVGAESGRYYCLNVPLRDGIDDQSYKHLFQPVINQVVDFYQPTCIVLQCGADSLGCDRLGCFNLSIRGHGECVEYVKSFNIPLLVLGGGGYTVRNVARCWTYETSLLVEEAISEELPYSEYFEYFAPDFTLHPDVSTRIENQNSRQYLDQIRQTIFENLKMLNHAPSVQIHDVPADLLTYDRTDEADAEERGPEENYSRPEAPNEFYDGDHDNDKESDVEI
CaV13 FRET inh: Primary screen for inhibitors of IQ motif and Ca2+-dependent inactivation inhibitor domain binding in CACNA1D, Förster resonance energy transfer in living cells, …; HEK cells, CFP/YFP FRET ICDI-IQ, plate reader, 10 min; percent FRET-ratio fall versus neutral wells; inhibition, % at 12.3 µM; 340,000 tested, 0.098% active; AID 743397;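 active = mean replicate inhibition of at least 30% and at least 1% of replicates passing that level; inconclusive = only one of the two criteria is met; inactive = neither criterion is met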;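 note: 0% = median of the neutral control wells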
RanGTP-Imp inh: inhibitors of RanGTP-importin-beta interaction, primary screen, biochemical, FRET, CFP-Ran, YFP-importin-beta, homogeneous; cell-free CFP-Ran/YFP-importin-beta FRET ratio; inhibition, % (test concentration not listed); 300,000 tested, 1.1% active; AID 2216;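 active = more than half of the replicate wells show a fall in the fluorescence ratio signal beyond about 16%, limit read from the data, passing the limit was not always enough; inconclusive = exactly half of the replicate wells pass the set limit; inactive = fewer than half of replicates pass the limit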;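 note: 0% = DMSO wells and 100% = Ran loaded with GDP instead of GTP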
* marks the source's active call; other numbers are inactive results. Compounds with a hit are over-represented: about 1.9% of the library has one in this group of screens.

Results for CNCCCCOc1ccccc1Cc1ccccc1 ?
Runt-CBFb FRET: 0; Runt-SMMHC FRET: 1; LANA-H2B inh: 2; HDAC3 inhib: 1; RanGTP-Imp inh: 0

How did CCCn1nc(NC(=O)COC)c2cc3cccc(C)c3nc21 do in these assays?
LANA-H2B inh: 1; HDAC3 inhib: 9; CaV13 FRET inh: -1; RanGTP-Imp inh: 38*

How did COc1ccc(N=c2oc3cc(O)ccc3cc2C(=O)NCC2CCCO2)c(OC)c1 (stereo not given) do in these assays?
Runt-CBFb FRET: 11; Runt-SMMHC FRET: 41; LANA-H2B inh: -2; HDAC3 inhib: -10; CaV13 FRET inh: 21; RanGTP-Imp inh: 176*

Results for O=C(CN1C(=O)C2CC=CCC2C1=O)NCC1COc2ccccc2O1 (stereo not given) ?
Runt-CBFb FRET: -2; Runt-SMMHC FRET: -10; LANA-H2B inh: 51*; HDAC3 inhib: -8; CaV13 FRET inh: -5; RanGTP-Imp inh: 0

What do the screens show for `O=Cc1c(N2CCSCC2)nc2ccccn2c1=O`?
Runt-CBFb FRET: 3; Runt-SMMHC FRET: 0; LANA-H2B inh: 3; HDAC3 inhib: 6; CaV13 FRET inh: -3; RanGTP-Imp inh: -1

How did CCOc1ccc(NC(=S)N(CCOC)C(C)c2cccnc2)cc1 (stereo not given) do in these assays?
Runt-CBFb FRET: 1; Runt-SMMHC FRET: 2; LANA-H2B inh: -6; HDAC3 inhib: 3; CaV13 FRET inh: -3; RanGTP-Imp inh: 0

How did COc1cc(C2NC(=O)NC(C)=C2C(=O)OCc2ccc(C)cc2)cc(OC)c1OC (stereo not given) do in these assays?
LANA-H2B inh: -1; HDAC3 inhib: 4; CaV13 FRET inh: -20; RanGTP-Imp inh: 29*

What do the screens show for `C[C@H](CO)N1C[C@H](C)[C@@H](CN(C)C)Oc2c(NC(=O)CCCCCC(=O)Nc3ccccc3N)cccc2C1=O`?
LANA-H2B inh: 1; HDAC3 inhib: 67*; CaV13 FRET inh: -12

What do the screens show for `S=C1NC2=C(CCCC2=C2SCCCS2)C(c2ccccc2)N1` (stereo not given)?
Runt-CBFb FRET: -6; Runt-SMMHC FRET: -4; LANA-H2B inh: -3; HDAC3 inhib: 43*; CaV13 FRET inh: -7; RanGTP-Imp inh: -2

How did Cc1nc2ccccc2n1/N=C/c1ccc([N+](=O)[O-])o1 do in these assays?
LANA-H2B inh: -5; HDAC3 inhib: 1; CaV13 FRET inh: -9; RanGTP-Imp inh: -1

Results for CCN(CC)CCN1C(=O)C(O)=C(C(=O)c2ccco2)C1c1ccccn1 (stereo not given) ?
Runt-CBFb FRET: 9; Runt-SMMHC FRET: 10; LANA-H2B inh: 1; HDAC3 inhib: 6; CaV13 FRET inh: -6; RanGTP-Imp inh: 59*

What do the screens show for `C=CCC[C@@H](Cc1ccc(F)cc1)C(=O)OC[C@@H](Cc1c[nH]c2ccccc12)NC(=O)[C@@H](CC=C)CC(=O)N(CCO)Cc1ccccc1`?
LANA-H2B inh: active; HDAC3 inhib: -2; CaV13 FRET inh: -2

What do the screens show for `CCn1nc(NC(=O)CC(C)C)c2cc3ccc(C)cc3nc21`?
LANA-H2B inh: -6; HDAC3 inhib: -3; CaV13 FRET inh: -4; RanGTP-Imp inh: 10

How did CCOc1ccc(C(=O)n2cnnc2N)cc1 do in these assays?
Runt-CBFb FRET: 1; Runt-SMMHC FRET: -5; LANA-H2B inh: -8; CaV13 FRET inh: -2; RanGTP-Imp inh: -1

What do the screens show for `N#Cc1c2nc3ccccc3nc2n2cc(NC(=O)c3ccc(F)cc3)ccc12`?
Runt-CBFb FRET: -30; Runt-SMMHC FRET: -66; CaV13 FRET inh: -5

How did CC1(C)CC(=O)C2=C(C1)OC(N)=C(C#N)[C@@H]2c1ccccc1[N+](=O)[O-] do in these assays?
Runt-CBFb FRET: 94*; Runt-SMMHC FRET: 50; LANA-H2B inh: 9; HDAC3 inhib: -6; CaV13 FRET inh: 179*; RanGTP-Imp inh: 49*

How did CC(=O)c1sc(Nc2nc3ccc(F)cc3s2)nc1C do in these assays?
Runt-CBFb FRET: 59*; Runt-SMMHC FRET: 79*; LANA-H2B inh: -1; HDAC3 inhib: -4; RanGTP-Imp inh: 47*
